Measured values from ChEMBL document CHEMBL4219167, “Disulfiram-based disulfides as narrow-spectrum antibacterial agents” (Bioorg Med Chem Lett, 2018).
Converted amounts (≈) assume the structure as drawn.

Key:
Streptococcus pneumoniae = assay: Antibacterial activity against Streptococcus pneumoniae TCH8431 after 20 hrs by broth microdilution assay; format: functional; conditions: TCH8431, 20 h
Streptococcus agalactiae = assay: Antibacterial activity against Streptococcus agalactiae SGBS005 after 20 hrs by broth microdilution assay; format: functional; conditions: SGBS005, 20 h
Enterococcus faecium = assay: Antibacterial activity against vancomycin-resistant Enterococcus faecium ATCC 700221 after 20 hrs by broth microdilution assay; format: functional; conditions: ATCC 700221, 20 h
Outline: (§1)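 Brain heart infusion broth at 37°C; E. faecium under 5% CO2. Cells at 0.5 McFarland are diluted 1:100 and exposed to serial dilutions (DMSO stocks 1 mM or 1 mg/mL; controls in water).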

[1] = system: Staphylococcus epidermidis; assay: Antibacterial activity against vancomycin-intermediate resistant Staphylococcus epidermidis NRS6 after 20 hrs by broth microdilution assay; format: functional; conditions: NRS6, 20 h
Staphylococcus aureus [2] = assay: Antibacterial activity against vancomycin-intermediate resistant Staphylococcus aureus AR-217 after 20 hrs by broth microdilution assay; format: functional; conditions: AR-217, 20 h
Staphylococcus aureus [3] = assay: Antibacterial activity against vancomycin-resistant Staphylococcus aureus HIP14300 after 20 hrs by broth microdilution assay; format: functional; conditions: HIP14300, 20 h
Streptococcus pyogenes = assay: Antibacterial activity against Streptococcus pyogenes H293 after 20 hrs by broth microdilution assay; format: functional; conditions: H293, 20 h
Staphylococcus aureus [4] = assay: Antibacterial activity against methicillin-resistant Staphylococcus aureus COL after 20 hrs by broth microdilution assay; format: functional
Bacillus cereus = assay: Antibacterial activity against Bacillus cereus Gibson 971 after 20 hrs by broth microdilution assay; format: functional; conditions: Gibson 971, 20 h
Listeria monocytogenes = assay: Antibacterial activity against Listeria monocytogenes Gibson after 20 hrs by broth microdilution assay; format: functional; outline: as §1
Brucella neotomae = assay: Antibacterial activity against Brucella neotomae 5K33 after 20 hrs by broth microdilution assay; format: functional; conditions: 5K33, 20 h
Micrococcus luteus = assay: Antibacterial activity against Micrococcus luteus SK58 after 20 hrs by broth microdilution assay; format: functional; conditions: SK58, 20 h
Salmonella typhi = assay: Antibacterial activity against Salmonella typhi Ty2 after 20 hrs by Todd Hewitt broth broth microdilution method; format: functional, Salmonella enterica subsp. enterica serovar Typhi str. Ty2; conditions: Salmonella enterica
Rhodococcus erythropolis = assay: Antibacterial activity against Rhodococcus erythropolis SK121 after 20 hrs by broth microdilution assay; format: functional; conditions: SK121, 20 h
Outline: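 R. erythropolis grown in brain heart infusion broth at 30°C. A 0.5 McFarland suspension diluted 1:100 is treated with serial dilutions from 1 mM or 1 mg/mL DMSO stocks; control antibiotics are in water.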

Citrobacter freundii = assay: Antibacterial activity against Citrobacter freundii 4_7_47CFAA after 20 hrs by broth microdilution assay; format: functional
Outline: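 Brucella broth, 37°C, 5% CO2. Inoculum is 0.5 McFarland diluted 1:100, with serial drug dilutions from DMSO stocks (1 mM or 1 mg/mL) and control antibiotics in water.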

Burkholderia cepacia = assay: Antibacterial activity against Burkholderia cepacia UCB 717 after 20 hrs by broth microdilution assay; format: functional; conditions: UCB 717, 20 h
Outline: (§2)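 Medium is tryptic soy broth, 37°C. Overnight culture is adjusted to 0.5 McFarland, diluted 1:100 and exposed to serial dilutions (test agents from 1 mM or 1 mg/mL DMSO stocks; control antibiotics in water). Incubation lasts 20 h. MIC is the lowest concentration with no visible growth.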

[5] = system: Yersinia pseudotuberculosis; assay: Antibacterial activity against Yersinia pseudotuberculosis P61 after 20 hrs by broth microdilution assay; format: functional; conditions: P61, 20 h
Outline: (§3)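 Yersinia cultured in tryptic soy broth at 28°C. A 0.5 McFarland suspension diluted 1:100 receives serial dilutions of agents from 1 mM or 1 mg/mL DMSO stocks; control antibiotics are in water.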

Francisella tularensis = assay: Antibacterial activity against Francisella tularensis Utah 112 after 20 hrs by broth microdilution assay; format: functional; conditions: Utah 112, 20 h
Acinetobacter baumannii = assay: Antibacterial activity against Acinetobacter baumannii AB5075 after 20 hrs by broth microdilution assay; format: functional; conditions: AB5075, 20 h
Burkholderia multivorans = assay: Antibacterial activity against Burkholderia multivorans CF2 after 20 hrs by broth microdilution assay; format: functional; conditions: CF2, 20 h; outline: as §2
Yersinia pestis [6] = assay: Antibacterial activity against Yersinia pestis Kuma D7 after 20 hrs by broth microdilution assay; format: functional; conditions: Kuma D7, 20 h
Pseudomonas aeruginosa = assay: Antibacterial activity against Pseudomonas aeruginosa ATCC 15442 after 20 hrs by broth microdilution assay; format: functional; conditions: ATCC 15442, 20 h; outline: as §2
Bacillus anthracis [7] = assay: Antibacterial activity against Bacillus anthracis UM23-1 after 20 hrs by broth microdilution assay; format: functional; conditions: UM23-1, 20 h
Vibrio cholerae = assay: Antibacterial activity against Vibrio cholerae TS D4 after 20 hrs by Todd Hewitt broth broth microdilution method; format: functional; conditions: TS D4, 20 h
Klebsiella pneumoniae = assay: Antibacterial activity against Klebsiella pneumoniae 700603 after 20 hrs by broth microdilution assay; format: functional; conditions: Klebsiella pneumoniae, 700603, 20 h; outline: as §2
Yersinia enterocolitica = assay: Antibacterial activity against Yersinia enterocolitica WA-314 after 20 hrs by broth microdilution assay; format: functional; conditions: WA-314, 20 h; outline: as §3
Proteus mirabilis = assay: Antibacterial activity against Proteus mirabilis HM-752 after 20 hrs by broth microdilution assay; format: functional; conditions: HM-752, 20 h; outline: as §2
Shigella dysenteriae = assay: Antibacterial activity against Shigella dysenteriae Newcastle 1934 after 20 hrs by broth microdilution assay; format: functional; conditions: Newcastle 1934, 20 h; outline: as §2
Escherichia coli = assay: Antibacterial activity against Escherichia coli DC10B after 20 hrs by broth microdilution assay; format: functional; outline: as §2
Bacillus anthracis [8] = assay: Antibacterial activity against Bacillus anthracis Sterne 34F2 after 20 hrs by broth microdilution assay; format: functional; conditions: Sterne 34F2, 20 h
Bacillus anthracis [9] = assay: Antibacterial activity against Bacillus anthracis Ames 35 after 20 hrs by broth microdilution assay; format: functional; conditions: Ames 35, 20 h
Corynebacterium striatum = assay: Antibacterial activity against Corynebacterium striatum FS-1 after 20 hrs by broth microdilution assay; format: functional; conditions: FS-1, 20 h
Bacillus anthracis [10] = assay: Antibacterial activity against Bacillus anthracis Weybridge after 20 hrs by broth microdilution assay; format: functional
Yersinia pestis [11] = assay: Antibacterial activity against Yersinia pestis Kim D2 after 20 hrs by broth microdilution assay; format: functional; conditions: Kim D2, 20 h

Row | SMILES | MIC (Streptococcus pneumoniae) [µM] | MIC (Streptococcus agalactiae) [µM] | MIC (Enterococcus faecium) [µM] | MIC [1] [µM] | MIC (Staphylococcus aureus [2]) [µM] | MIC (Staphylococcus aureus [3]) [µM] | MIC (Streptococcus pyogenes) [µM] | MIC (Staphylococcus aureus [4]) [µM] | MIC (Bacillus cereus) [µM] | MIC (Listeria monocytogenes) [µM] | MIC (Brucella neotomae) [µM] | MIC (Micrococcus luteus) [µM] | MIC (Salmonella typhi) [µM] | MIC (Rhodococcus erythropolis) [µM] | MIC (Citrobacter freundii) [µM] | MIC (Burkholderia cepacia) [µM] | MIC [5] [µM] | MIC (Francisella tularensis) [µM] | MIC (Acinetobacter baumannii) [µM] | MIC (Burkholderia multivorans) [µM] | further results
1 | CCCCCCCCCCSSC(=S)N(CC)CC | 4 (≈ 1.29 µg/mL) | 16 (≈ 5.15 µg/mL) | 16 (≈ 5.15 µg/mL) | 16 (≈ 5.15 µg/mL) | 16 (≈ 5.15 µg/mL) | 32 (≈ 10.3 µg/mL) | 4 (≈ 1.29 µg/mL) | 16 (≈ 5.15 µg/mL) |  |  |  |  |  |  |  |  |  |  |  |  | 
2 | CCN(CC)C(=S)SSCC(C)C | > 32 | > 32 | > 32 | > 32 | > 32 | > 32 | 32 (≈ 7.6 µg/mL) | > 32 |  |  |  |  |  |  |  |  |  |  |  |  | 
3 | CCSSC(=S)N(CC)CC | > 32 | > 32 | > 32 | 32 (≈ 6.7 µg/mL) | 8 (≈ 1.68 µg/mL) | 16 (≈ 3.35 µg/mL) | 32 (≈ 6.7 µg/mL) | 16 (≈ 3.35 µg/mL) |  |  |  |  |  |  |  |  |  |  |  |  | 
4 | CCCCCSSC(=S)N(CC)CC | > 32 | > 32 | > 32 | 8 (≈ 2.01 µg/mL) | 8 (≈ 2.01 µg/mL) | 16 (≈ 4.02 µg/mL) | > 32 | 16 (≈ 4.02 µg/mL) | 1 (≈ 0.251 µg/mL) | 8 (≈ 2.01 µg/mL) | 32 (≈ 8.05 µg/mL) | 16 (≈ 4.02 µg/mL) | > 32 | 16 (≈ 4.02 µg/mL) | > 32 | > 32 | > 32 | 32 (≈ 8.05 µg/mL) | > 32 | > 32 | MIC (Yersinia pestis [6]): 32 µM (≈ 8.05 µg/mL); MIC (Pseudomonas aeruginosa): > 32 µM; MIC (Bacillus anthracis [7]): 4 µM (≈ 1.01 µg/mL); MIC (Vibrio cholerae): > 32 µM; MIC (Klebsiella pneumoniae): > 32 µM; MIC (Yersinia enterocolitica): > 32 µM; MIC (Proteus mirabilis): > 32 µM; MIC (Shigella dysenteriae): > 32 µM; MIC (Escherichia coli): > 32 µM; MIC (Bacillus anthracis [8]): 4 µM (≈ 1.01 µg/mL); MIC (Bacillus anthracis [9]): 4 µM (≈ 1.01 µg/mL); MIC (Corynebacterium striatum): 32 µM (≈ 8.05 µg/mL); MIC (Bacillus anthracis [10]): 8 µM (≈ 2.01 µg/mL); MIC (Yersinia pestis [11]): 32 µM (≈ 8.05 µg/mL)
5 | CCN(CC)C(=S)SSc1ccccc1 | > 32 | > 32 | > 32 | 16 (≈ 4.12 µg/mL) | 16 (≈ 4.12 µg/mL) | 16 (≈ 4.12 µg/mL) | > 32 | 32 (≈ 8.24 µg/mL) |  |  |  |  |  |  |  |  |  |  |  |  | 
6 | CCCCCCCSSC(=S)N(CC)CC | 32 (≈ 8.95 µg/mL) | > 32 | 8 (≈ 2.24 µg/mL) | 4 (≈ 1.12 µg/mL) | 2 (≈ 0.559 µg/mL) | 4 (≈ 1.12 µg/mL) | 16 (≈ 4.47 µg/mL) | 4 (≈ 1.12 µg/mL) | 1 (≈ 0.28 µg/mL) | 4 (≈ 1.12 µg/mL) | > 32 | 16 (≈ 4.47 µg/mL) | > 32 | 16 (≈ 4.47 µg/mL) | > 32 | > 32 | > 32 | 16 (≈ 4.47 µg/mL) | > 32 | > 32 | MIC (Yersinia pestis [6]): 32 µM (≈ 8.95 µg/mL); MIC (Pseudomonas aeruginosa): > 32 µM; MIC (Bacillus anthracis [7]): 1 µM (≈ 0.28 µg/mL); MIC (Vibrio cholerae): > 32 µM; MIC (Klebsiella pneumoniae): > 32 µM; MIC (Yersinia enterocolitica): > 32 µM; MIC (Proteus mirabilis): > 32 µM; MIC (Shigella dysenteriae): > 32 µM; MIC (Escherichia coli): > 32 µM; MIC (Bacillus anthracis [8]): 2 µM (≈ 0.559 µg/mL); MIC (Bacillus anthracis [9]): 4 µM (≈ 1.12 µg/mL); MIC (Corynebacterium striatum): 16 µM (≈ 4.47 µg/mL); MIC (Bacillus anthracis [10]): 2 µM (≈ 0.559 µg/mL); MIC (Yersinia pestis [11]): 32 µM (≈ 8.95 µg/mL)
7 | CCN(CC)C(=S)SSCc1ccccc1 | > 32 | > 32 | 32 (≈ 8.69 µg/mL) | 8 (≈ 2.17 µg/mL) | 2 (≈ 0.543 µg/mL) | 8 (≈ 2.17 µg/mL) | > 32 | 8 (≈ 2.17 µg/mL) | 2 (≈ 0.543 µg/mL) | 8 (≈ 2.17 µg/mL) | 32 (≈ 8.69 µg/mL) | 16 (≈ 4.34 µg/mL) | > 32 | 16 (≈ 4.34 µg/mL) | > 32 | > 32 | > 32 | 32 (≈ 8.69 µg/mL) | > 32 | 32 (≈ 8.69 µg/mL) | MIC (Yersinia pestis [6]): 32 µM (≈ 8.69 µg/mL); MIC (Pseudomonas aeruginosa): > 32 µM; MIC (Bacillus anthracis [7]): 2 µM (≈ 0.543 µg/mL); MIC (Vibrio cholerae): > 32 µM; MIC (Klebsiella pneumoniae): > 32 µM; MIC (Yersinia enterocolitica): > 32 µM; MIC (Proteus mirabilis): > 32 µM; MIC (Shigella dysenteriae): > 32 µM; MIC (Escherichia coli): > 32 µM; MIC (Bacillus anthracis [8]): 4 µM (≈ 1.09 µg/mL); MIC (Bacillus anthracis [9]): 4 µM (≈ 1.09 µg/mL); MIC (Corynebacterium striatum): 32 µM (≈ 8.69 µg/mL); MIC (Bacillus anthracis [10]): 4 µM (≈ 1.09 µg/mL); MIC (Yersinia pestis [11]): 16 µM (≈ 4.34 µg/mL)
